According to PMC12065538 (Drug Design, Development and Therapy, 2025):
Where two headings read alike, the source gives them in different places.

Columns and labels:
[1] = Observed plasma concentrations of venetoclax concomitant with voriconazole; format: in vivo; settings: human, oral, 100 mg
In short: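 Adults with hematologic malignancies received test compound 100 mg orally once daily plus an azole antifungal (400 mg bid day 1, then 200 mg bid; or 200 mg bid continued). Intensive set: EDTA blood 0–1 h predose and 2–24 h post-dose on day 5–11. Validation set: troughs 0–1 h predose, day 2–22. Plasma measured by LC-MS/MS in MRM mode with deuterated internal standards; calibration range 0.05–10.0 μg/mL.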

[2] = cited from earlier work
plasma protein = settings: regardless of concentration; ref prescribing information; cited from earlier work
[3] = venetoclax 100 mg with posaconazole

CC1(C)CCC(CN2CCN(c3ccc(C(=O)NS(=O)(=O)c4ccc(NCC5CCOCC5)c([N+](=O)[O-])c4)c(Oc4cnc5[nH]ccc5c4)c3)CC2)=C(c2ccc(Cl)cc2)C1 [venetoclax]
AUC [1]: 52400 ng·h/mL | reduction of apparent oral clearance (CL/F) by CYP3A inhibitors ([2]; PopPK studies, various patient populations and healthy subjects): 82–86% | CL/F ([2]; co-administered with posaconazole, patients with AML): 1.1 to 1.4 L/h | AUC24h ([2]; observed, venetoclax 70 mg with posaconazole, day 12, CV 54%): 49100 ± 26500 ng·h/mL | CL/F ([2]; other PopPK models with strong CYP3A inhibitors as covariates): 2.2 to 3.6 L/h | AUC24h ([2]; venetoclax 50 mg with posaconazole): 47200 ± 27400 ng·h/mL | accumulation ratio (AUC24h day 14 to day 7) ([2]; venetoclax 70 mg with posaconazole 300 mg qd, range 1.0–2.9): 1.3 | AUC24h [2, 3]: 76200 ± 13700 ng·h/mL | average AUC higher than venetoclax (400 mg) with caspofungin [2, 3]: 103% | AUC24h ([2]; venetoclax 400 mg administered alone): 32800 ± 16900 ng·h/mL | accumulation ratio (AUC24h day 14 to day 7) ([2]; venetoclax 400 mg alone, range 0.5–2.1): 1.0 | CL/F ([2]; venetoclax alone): 15.0 to 19.5 L/h | AUC increase versus venetoclax (400 mg) with caspofungin ([2]; venetoclax with voriconazole): 77% | increase of AUC ([2]; with posaconazole): 8.8 fold | increase of Cmax ([2]; with posaconazole): 7.1 fold | fu (unbound fraction in plasma) (plasma protein): < 0.01
